Converted amounts (≈) assume the structure as drawn.
System: HCT-8
Experiment: Cytotoxicity in vitro expressed as 50% reduction in cell number after a 3-day incubation, in human ileocecal carcinoma HCT-8 cell line
Format: functional, cell-based
Settings: HCT-8, 72 h
Outline: (§1)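 Cell lines adapted to antibiotic-free RPMI-1640 with 10% fetal calf serum; ca. 1×10^5 cells per well, overnight stabilization, then serial dilutions added, quadruplicate per concentration; medium-only controls. After 3-4 days, MTT added and incubated overnight; formazan dissolved in DMSO, absorbance at 570 nm. EC50 calculated from two data points bracketing 50% growth inhibition. Actinomycin as positive control.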

Row | SMILES | EC50 [µg/mL]
1 | CN(C)CCOc1cc(-c2ccccc2)nc2ccccc12 | > 10
2 | Cn1c(-c2ccccc2)cc(=O)c2ccccc21 | > 10
3 | CS(=O)(=O)Oc1cc(-c2ccccc2)nc2ccccc12 | 5.6 (≈ 18.7 µM)
4 | CCCCOc1cc(-c2ccccc2)nc2ccccc12 | > 10
5 | Cc1ccc2nc(-c3ccccc3)cc(O)c2c1 | 0.9 (≈ 3.83 µM)
6 | COc1cc(-c2ccccc2)nc2ccccc12 | > 10
7 | Oc1cc(-c2ccccc2)nc2c(F)cccc12 | 0.04 (≈ 0.167 µM)

System: L1210 (1565)
Experiment: Cytotoxicity in vitro expressed as 50% reduction in cell number after a 3-day incubation, in murine leukemia L-1210 cell line
Format: functional, cell-based
Settings: Mus musculus, 72 h
Outline: as §1

Row | SMILES | EC50 [µg/mL]
8 | CN(C)CCOc1cc(-c2ccccc2)nc2ccccc12 | > 10
9 | Cn1c(-c2ccccc2)cc(=O)c2ccccc21 | > 10
10 | CS(=O)(=O)Oc1cc(-c2ccccc2)nc2ccccc12 | 6.04 (≈ 20.2 µM)
11 | CCCCOc1cc(-c2ccccc2)nc2ccccc12 | > 10
12 | Cc1ccc2nc(-c3ccccc3)cc(O)c2c1 | 0.72 (≈ 3.06 µM)
13 | COc1cc(-c2ccccc2)nc2ccccc12 | > 10
14 | Oc1cc(-c2ccccc2)nc2c(F)cccc12 | 0.67 (≈ 2.8 µM)

System: A549
Experiment: Cytotoxicity in vitro expressed as 50% reduction in cell number after a 3-day incubation, in human lung carcinoma A-549 cell line
Format: functional, cell-based
Settings: A549, 72 h
Outline: as §1

Row | SMILES | EC50 [µg/mL]
15 | CN(C)CCOc1cc(-c2ccccc2)nc2ccccc12 | > 10
16 | Cn1c(-c2ccccc2)cc(=O)c2ccccc21 | > 10
17 | CS(=O)(=O)Oc1cc(-c2ccccc2)nc2ccccc12 | 6.21 (≈ 20.7 µM)
18 | CCCCOc1cc(-c2ccccc2)nc2ccccc12 | > 10
19 | Cc1ccc2nc(-c3ccccc3)cc(O)c2c1 | 0.53 (≈ 2.25 µM)
20 | COc1cc(-c2ccccc2)nc2ccccc12 | > 10
21 | Oc1cc(-c2ccccc2)nc2c(F)cccc12 | 0.61 (≈ 2.55 µM)

System: P388
Experiment: Cytotoxicity in vitro expressed as 50% reduction in cell number after a 3-day incubation, in murine leukemia P-388 cell line
Format: functional, cell-based
Settings: Mus musculus, P388, 72 h
Outline: as §1

Row | SMILES | EC50 [µg/mL]
22 | CN(C)CCOc1cc(-c2ccccc2)nc2ccccc12 | > 10
23 | Cn1c(-c2ccccc2)cc(=O)c2ccccc21 | > 10
24 | CS(=O)(=O)Oc1cc(-c2ccccc2)nc2ccccc12 | > 10
25 | CCCCOc1cc(-c2ccccc2)nc2ccccc12 | > 10
26 | Cc1ccc2nc(-c3ccccc3)cc(O)c2c1 | 0.49 (≈ 2.08 µM)
27 | COc1cc(-c2ccccc2)nc2ccccc12 | 4.5 (≈ 19.1 µM)
28 | Oc1cc(-c2ccccc2)nc2c(F)cccc12 | 0.78 (≈ 3.26 µM)

System: KB
Experiment: Cytotoxicity in vitro expressed as 50% reduction in cell number after a 3-day incubation, in human epidermoid carcinoma KB cell line
Format: functional, cell-based
Settings: 72 h
Outline: as §1

Row | SMILES | EC50 [µg/mL]
29 | CN(C)CCOc1cc(-c2ccccc2)nc2ccccc12 | > 4
30 | Cn1c(-c2ccccc2)cc(=O)c2ccccc21 | > 10
31 | CS(=O)(=O)Oc1cc(-c2ccccc2)nc2ccccc12 | 2.8 (≈ 9.35 µM)
32 | CCCCOc1cc(-c2ccccc2)nc2ccccc12 | 3.8 (≈ 13.7 µM)
33 | Cc1ccc2nc(-c3ccccc3)cc(O)c2c1 | 0.55 (≈ 2.34 µM)
34 | COc1cc(-c2ccccc2)nc2ccccc12 | > 10
35 | Oc1cc(-c2ccccc2)nc2c(F)cccc12 | 0.53 (≈ 2.22 µM)

Biological target: Tubulin beta chain (Bos taurus, UniProt Q6B856)
Experiment: Inhibition of tubulin polymerization
Format: functional
Settings: not given
Outline: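 Bovine brain tubulin 1.0 mg/mL (10 μM) with 1.0 M repurified monosodium glutamate, 1.0 mM MgCl2, 4% DMSO and drug; preincubated 15 min at 37 °C, chilled, GTP added; turbidity at 350 nm after jump from 0 to 37 °C, followed 20 min.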

Tubulin beta chain, sequence (Q6B856 whole entry): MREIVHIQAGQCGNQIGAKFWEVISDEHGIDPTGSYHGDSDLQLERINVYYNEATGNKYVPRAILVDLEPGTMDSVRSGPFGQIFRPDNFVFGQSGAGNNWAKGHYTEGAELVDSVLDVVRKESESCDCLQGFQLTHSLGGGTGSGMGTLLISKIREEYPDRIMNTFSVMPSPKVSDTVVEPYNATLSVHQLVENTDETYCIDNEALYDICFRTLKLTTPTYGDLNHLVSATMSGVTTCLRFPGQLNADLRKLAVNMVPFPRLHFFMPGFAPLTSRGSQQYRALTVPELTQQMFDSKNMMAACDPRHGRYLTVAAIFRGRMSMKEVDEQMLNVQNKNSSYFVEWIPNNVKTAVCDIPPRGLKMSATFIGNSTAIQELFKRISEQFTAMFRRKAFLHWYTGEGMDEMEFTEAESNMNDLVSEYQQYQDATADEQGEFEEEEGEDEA

Row | IC50 [µM] | SMILES
36 | > 40 | Cn1c(-c2ccccc2)cc(=O)c2ccccc21
37 | 11 | Oc1cc(-c2ccccc2)nc2c(F)cccc12

System: RPMI-7951
Experiment: Cytotoxicity in vitro expressed as 50% reduction in cell number after a 3-day incubation, in human melanoma RPMI-7951 cell line
Format: functional, cell-based
Settings: RPMI-7951, 72 h
Outline: as §1

Row | SMILES | EC50 [µg/mL]
38 | Cn1c(-c2ccccc2)cc(=O)c2ccccc21 | > 10
39 | Cc1ccc2nc(-c3ccccc3)cc(O)c2c1 | 0.53 (≈ 2.25 µM)
40 | Oc1cc(-c2ccccc2)nc2c(F)cccc12 | 0.38 (≈ 1.59 µM)

Source: ChEMBL document CHEMBL1126989, “Synthesis and cytotoxicity of 1,6,7,8-substituted 2-(4'-substituted phenyl)-4-quinolones and related compounds: identification as antimitotic agents interacting with tubulin” (J Med Chem, 1993)
